Calls of active or inactive are those of the source. The rule behind the calls is not given here.
Key:
[1] = biological target: DNA topoisomerase 2-alpha (Homo sapiens) (UniProt P11388); assay: Inhibition of topoisomerase 2 (unknown origin)-mediated kinetoplast DNA decatenation at 100 uM after 30 mins by agarose gel electrophoresis
[2] = biological target: T1, DNA topoisomerase 1 (Homo sapiens) (UniProt P11387); assay: Inhibition of topoisomerase 1 (unknown origin)-mediated relaxation of supercoiled plasmid DNA at 100 uM after 30 mins by agarose gel electrophoresis
T1 sequence (whole entry): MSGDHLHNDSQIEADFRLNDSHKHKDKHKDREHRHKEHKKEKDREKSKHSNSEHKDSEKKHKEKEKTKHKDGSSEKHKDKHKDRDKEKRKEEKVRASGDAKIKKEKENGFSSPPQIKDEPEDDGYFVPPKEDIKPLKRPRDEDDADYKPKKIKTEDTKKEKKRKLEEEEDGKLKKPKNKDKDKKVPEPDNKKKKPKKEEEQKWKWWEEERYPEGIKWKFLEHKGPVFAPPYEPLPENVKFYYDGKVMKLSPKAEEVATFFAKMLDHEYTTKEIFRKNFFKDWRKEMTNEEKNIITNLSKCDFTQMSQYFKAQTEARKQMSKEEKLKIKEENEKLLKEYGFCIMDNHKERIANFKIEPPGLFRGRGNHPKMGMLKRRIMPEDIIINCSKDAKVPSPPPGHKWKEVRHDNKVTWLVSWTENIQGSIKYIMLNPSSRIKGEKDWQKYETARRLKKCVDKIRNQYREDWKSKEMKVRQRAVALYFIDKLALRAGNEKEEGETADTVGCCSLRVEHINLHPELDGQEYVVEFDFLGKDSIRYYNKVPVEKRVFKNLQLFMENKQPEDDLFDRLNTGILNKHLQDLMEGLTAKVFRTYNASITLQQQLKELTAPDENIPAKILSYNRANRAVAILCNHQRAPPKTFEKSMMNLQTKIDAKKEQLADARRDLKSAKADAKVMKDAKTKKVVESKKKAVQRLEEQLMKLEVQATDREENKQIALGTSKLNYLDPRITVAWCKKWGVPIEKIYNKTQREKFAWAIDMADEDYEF

[3] = biological target: DNA topoisomerase 2-alpha (Homo sapiens) (UniProt P11388); assay: Inhibition of topoisomerase 2 (unknown origin)-mediated kinetoplast DNA decatenation assessed as intensity of supercoiled DNA after 30 mins by agarose gel electrophoresis relative to etoposide
Outline: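 kDNA with 2 U topoisomerase II, 37 °C for 30 min, then proteinase K for 15 min at 37 °C and a 1% agarose TAE gel at 1 V/cm. Supercoiled-DNA band intensity was measured, and each compound's value was standardized by dividing it by the etoposide value.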

[4] = biological target: T1, DNA topoisomerase 1 (Homo sapiens); assay: Inhibition of topoisomerase 1 (unknown origin)-mediated relaxation of supercoiled plasmid DNA assessed as intensity of supercoiled DNA after 30 mins by agarose gel electrophoresis relative to camptothecin
Outline: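 Topo I (2 U) relaxation of 250 ng supercoiled plasmid at pH 7.9 in Tris/NaCl/EDTA/BSA/spermidine/glycerol buffer, 37 °C for 30 min, with matched DMSO. Stopped with SDS, proteinase K digestion, 1% agarose TAE gel, ethidium stain. Supercoiled-band intensity of each compound is divided by that of the camptothecin control.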

[5] = biological target: T1, DNA topoisomerase 1 (Homo sapiens); assay: Inhibition of topoisomerase 1 (unknown origin)-mediated relaxation of supercoiled plasmid DNA assessed as concentration of the compound exhibiting activity of 100 uM camptothecin after 30 mins by agarose gel electrophoresis
[6] = biological target: DNA topoisomerase 2-alpha (Homo sapiens) (UniProt P11388); assay: Inhibition of topoisomerase 2 (unknown origin)-mediated kinetoplast DNA decatenation assessed as concentration of the compound exhibiting activity of 100 uM etoposide after 30 mins by agarose gel electrophoresis

Chain of DNA topoisomerase 2-alpha (Homo sapiens) (P11388 whole entry): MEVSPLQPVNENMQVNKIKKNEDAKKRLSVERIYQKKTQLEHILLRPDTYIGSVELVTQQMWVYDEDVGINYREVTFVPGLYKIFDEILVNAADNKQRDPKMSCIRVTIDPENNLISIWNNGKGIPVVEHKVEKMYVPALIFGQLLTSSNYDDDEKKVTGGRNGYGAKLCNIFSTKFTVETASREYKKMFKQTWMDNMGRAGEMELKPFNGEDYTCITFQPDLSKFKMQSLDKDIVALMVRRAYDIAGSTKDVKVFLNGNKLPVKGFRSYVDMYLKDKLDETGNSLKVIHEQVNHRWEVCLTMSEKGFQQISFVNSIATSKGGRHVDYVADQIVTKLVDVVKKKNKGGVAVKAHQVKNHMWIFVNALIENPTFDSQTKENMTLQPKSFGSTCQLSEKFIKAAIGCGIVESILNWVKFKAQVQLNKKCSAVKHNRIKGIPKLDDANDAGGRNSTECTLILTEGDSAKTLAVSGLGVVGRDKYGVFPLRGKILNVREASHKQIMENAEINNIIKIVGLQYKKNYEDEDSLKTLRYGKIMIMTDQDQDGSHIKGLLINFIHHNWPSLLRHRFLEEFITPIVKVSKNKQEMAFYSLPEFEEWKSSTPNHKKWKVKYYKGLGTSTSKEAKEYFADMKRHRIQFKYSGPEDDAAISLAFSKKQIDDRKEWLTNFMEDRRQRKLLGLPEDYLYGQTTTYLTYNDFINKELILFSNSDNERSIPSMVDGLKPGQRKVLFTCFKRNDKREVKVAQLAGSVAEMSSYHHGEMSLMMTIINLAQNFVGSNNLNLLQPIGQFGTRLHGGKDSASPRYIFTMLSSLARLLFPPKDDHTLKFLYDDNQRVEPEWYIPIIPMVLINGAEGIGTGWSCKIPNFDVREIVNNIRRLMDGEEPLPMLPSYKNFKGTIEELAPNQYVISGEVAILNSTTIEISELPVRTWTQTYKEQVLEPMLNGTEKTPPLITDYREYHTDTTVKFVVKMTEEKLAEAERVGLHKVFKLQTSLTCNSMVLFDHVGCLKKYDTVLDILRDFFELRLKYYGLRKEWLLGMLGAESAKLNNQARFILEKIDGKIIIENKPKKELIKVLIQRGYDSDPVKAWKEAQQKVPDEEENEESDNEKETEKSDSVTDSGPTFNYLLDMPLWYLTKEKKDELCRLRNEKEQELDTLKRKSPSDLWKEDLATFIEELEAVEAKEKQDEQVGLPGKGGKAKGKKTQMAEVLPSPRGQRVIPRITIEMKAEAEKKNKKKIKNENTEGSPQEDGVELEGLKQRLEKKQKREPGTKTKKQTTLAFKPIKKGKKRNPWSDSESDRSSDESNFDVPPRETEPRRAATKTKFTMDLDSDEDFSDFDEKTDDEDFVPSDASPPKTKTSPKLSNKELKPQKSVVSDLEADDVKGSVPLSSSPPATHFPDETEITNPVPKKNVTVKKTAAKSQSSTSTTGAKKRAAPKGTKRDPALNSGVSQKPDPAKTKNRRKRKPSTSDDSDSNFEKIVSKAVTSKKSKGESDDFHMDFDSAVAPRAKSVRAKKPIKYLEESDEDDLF

| inhibition [1] | inhibition [2] | fold change (FC) [3] | fold change (FC) [4] | Activity [5] [µM] | Activity [6] [µM] | SMILES |
| --- | --- | --- | --- | --- | --- | --- |
| Active | Active | 1.07 | 0.98 |  |  | CC1(C)CC[C@]2(C(=O)NCc3ccccc3)CC[C@]3(C)C(=CC[C@@H]4[C@@]5(C)CC[C@H](O)C(C)(C)[C@@H]5CC[C@]43C)[C@@H]2C1 |
|  |  | 0.92 | 0.54 |  |  | CC1(C)CC[C@]2(C(=O)O)CC[C@]3(C)C(=CC[C@@H]4[C@@]5(C)CC[C@H](OS(=O)(=O)c6ccccc6)C(C)(C)[C@@H]5CC[C@]43C)[C@@H]2C1 |
| Active |  | 1.03 | 0.4 |  |  | CC1(C)CC[C@]2(C(=O)O)CC[C@]3(C)C(=CC[C@@H]4[C@@]5(C)CC[C@H](OC(=O)Nc6cccc7ccccc67)C(C)(C)[C@@H]5CC[C@]43C)[C@@H]2C1 |
|  |  | 1.12 | 1.64 | 16.1 | 68 | CC1(C)CC[C@]2(C(=O)O)CC[C@]3(C)C(=CC[C@@H]4[C@@]5(C)CC[C@H](OC(=O)NCc6ccccc6)C(C)(C)[C@@H]5CC[C@]43C)[C@@H]2C1 |
|  |  | 0.74 | 0.84 | 265 | 276 | CC1(C)CC[C@]2(C(=O)O)CC[C@]3(C)C(=CC[C@@H]4[C@@]5(C)CC[C@H](O)C(C)(C)[C@@H]5CC[C@]43C)[C@@H]2C1 |
|  |  | 1.26 | 1.57 | 15.2 | 53 | C=CCNC(=O)O[C@H]1CC[C@]2(C)[C@H]3CC=C4[C@@H]5CC(C)(C)CC[C@]5(C(=O)O)CC[C@@]4(C)[C@]3(C)CC[C@H]2C1(C)C |

Continued, compound first:

| SMILES | inhibition [1] | inhibition [2] | fold change (FC) [3] | fold change (FC) [4] | Activity [5] [µM] | Activity [6] [µM] |
| --- | --- | --- | --- | --- | --- | --- |
| CC1(C)CC[C@]2(C(=O)NS(=O)(=O)c3ccccc3)CC[C@]3(C)C(=CC[C@@H]4[C@@]5(C)CC[C@H](OC(=O)NS(=O)(=O)c6ccccc6)C(C)(C)[C@@H]5CC[C@]43C)[C@@H]2C1 |  |  | 0.91 | 1.36 | 23.1 |  |
| CC1(C)CC[C@]2(C(=O)Nc3cccc4ccccc34)CC[C@]3(C)C(=CC[C@@H]4[C@@]5(C)CC[C@H](OC(=O)Nc6cccc7ccccc67)C(C)(C)[C@@H]5CC[C@]43C)[C@@H]2C1 | Active |  | 1.07 | 1.55 | 17.4 |  |
| CC1(C)CC[C@]2(C(=O)O)CC[C@]3(C)C(=CC[C@@H]4[C@@]5(C)CC[C@H](OC(=O)Nc6ccc(-c7ccccc7)cc6)C(C)(C)[C@@H]5CC[C@]43C)[C@@H]2C1 |  |  | 1.21 | 0.79 |  | 46.5 |
| COc1cc([C@@H]2c3cc4c(cc3[C@@H](O[C@@H]3O[C@@H]5CO[C@@H](C)O[C@H]5[C@H](O)[C@H]3O)[C@H]3COC(=O)[C@H]23)OCO4)cc(OC)c1O | Active |  |  |  |  |  |
| CC1(C)CC[C@]2(C(=O)NCc3ccccc3)CC[C@]3(C)C(=CC[C@@H]4[C@@]5(C)CC[C@H](OC(=O)NCc6ccccc6)C(C)(C)[C@@H]5CC[C@]43C)[C@@H]2C1 |  |  | 1.21 | 1.42 | 25.4 | 57 |
